pIC50: −log10 of the molar value.
Legend:
Type in all cases: functional, organism-based
Influenza A virus [1] = experiment: Antiviral activity against influenza A (A/Washington/10/2008 (H1N1)) virus after 30 mins by NA-star substrate based chemiluminescent assay; conditions: 0.5 h
How it was run: (§1)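 Titrated virus in NA-Star buffer (26 mM MES, 4 mM CaCl2, pH 6.0) was preincubated with ten half-log inhibitor dilutions (0.03–1,000 nM final) for 30 min at 37°C, then with substrate for 30 min at room temperature. Accelerator solution was added and luminescence read for 0.1 s. IC50 came from a Vmax·[1−x/(K+x)] fit, mean of ≥3 experiments.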

Influenza A virus [2] = experiment: Antiviral activity against influenza A (A/North Carolina/02/2009 (H1N1)) virus after 30 mins by NA-star substrate based chemiluminescent assay; conditions: 0.5 h; how it was run: as §1
Influenza A virus [3] = experiment: Antiviral activity against influenza A (A/New York/18/2009 (H1N1)) virus after 30 mins by NA-star substrate based chemiluminescent assay; conditions: 0.5 h; how it was run: as §1
Influenza A virus [4] = experiment: Antiviral activity against influenza A (A/Washington/29/2009 (H1N1)) virus after 30 mins by NA-star substrate based chemiluminescent assay; conditions: 0.5 h; how it was run: as §1
Influenza A virus [5] = experiment: Antiviral activity against influenza A (A/Singapore/91/2009 (H1N1)) virus after 30 mins by NA-star substrate based chemiluminescent assay; conditions: 0.5 h; how it was run: as §1
Influenza A virus [6] = experiment: Antiviral activity against influenza A (A/Washington/10/2008 (H1N1)) virus after 30 mins by MUNANA substrate based fluorometric assay; conditions: 0.5 h
How it was run: (§2)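 Fluorometric NA inhibition with MUNANA (100 μM final). Titrated virus in NA-Star buffer (26 mM MES, 4 mM CaCl2, pH 6.0) was preincubated with ten half-log inhibitor dilutions (0.03–1,000 nM final) for 30 min at 37°C, then with substrate for 30 min at 37°C. The reaction was stopped with 0.1 M glycine in 25% ethanol, pH 10.7, and 4-methylumbelliferone was read at ex 365/em 450 nm. IC50 came from a Vmax·[1−x/(K+x)] fit, mean of ≥3 experiments.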

Influenza A virus [7] = experiment: Antiviral activity against influenza A (A/North Carolina/02/2009 (H1N1)) virus after 30 mins by MUNANA substrate based fluorometric assay; conditions: 0.5 h; how it was run: as §2
Influenza A virus [8] = experiment: Antiviral activity against influenza A (A/New York/18/2009 (H1N1)) virus after 30 mins by MUNANA substrate based fluorometric assay; conditions: 0.5 h; how it was run: as §2
Influenza A virus [9] = experiment: Antiviral activity against influenza A (A/Washington/29/2009 (H1N1)) virus after 30 mins by MUNANA substrate based fluorometric assay; conditions: 0.5 h; how it was run: as §2
Influenza A virus [10] = experiment: Antiviral activity against influenza A (A/Singapore/91/2009 (H1N1)) virus after 30 mins by MUNANA substrate based fluorometric assay; conditions: 0.5 h; how it was run: as §2
Influenza A virus [11] = experiment: Antiviral activity against influenza A (A/Washington/10/2008 (H1N1)) virus after 16 to 18 hrs by fetuin substrate based colorimetric assay
How it was run: (§3)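 Colorimetric NA inhibition with fetuin substrate. Virus was diluted in NA-Star buffer (26 mM MES, 4 mM CaCl2, pH 6.0) to give OD549 of 0.4–0.8 after 18 h. It was preincubated with ten half-log inhibitor dilutions (0.03–1,000 nM final) for 1 h at 37°C, then with fetuin (5.5 mg/ml final) for 16–18 h at 37°C. Released sialic acid was read at 549 nm after periodate/TBA reaction and butanol extraction. IC50 came from a Vmax·[1−x/(K+x)] fit, mean of ≥2 experiments.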

Influenza A virus [12] = experiment: Antiviral activity against influenza A (A/North Carolina/02/2009 (H1N1)) virus after 16 to 18 hrs by fetuin substrate based colorimetric assay; how it was run: as §3
Influenza A virus [13] = experiment: Antiviral activity against influenza A (A/New York/18/2009 (H1N1)) virus after 16 to 18 hrs by fetuin substrate based colorimetric assay; how it was run: as §3
Influenza A virus [14] = experiment: Antiviral activity against influenza A (A/Washington/29/2009 (H1N1)) virus after 16 to 18 hrs by fetuin substrate based colorimetric assay; how it was run: as §3
Influenza A virus [15] = experiment: Antiviral activity against influenza A (A/Singapore/91/2009 (H1N1)) virus after 16 to 18 hrs by fetuin substrate based colorimetric assay; how it was run: as §3

Structure (SMILES) | pIC50 (Influenza A virus [1]) | pIC50 (Influenza A virus [2]) | pIC50 (Influenza A virus [3]) | pIC50 (Influenza A virus [4]) | pIC50 (Influenza A virus [5]) | pIC50 (Influenza A virus [6]) | pIC50 (Influenza A virus [7]) | pIC50 (Influenza A virus [8]) | pIC50 (Influenza A virus [9]) | pIC50 (Influenza A virus [10]) | pIC50 (Influenza A virus [11]) | pIC50 (Influenza A virus [12]) | pIC50 (Influenza A virus [13]) | pIC50 (Influenza A virus [14]) | pIC50 (Influenza A virus [15])
C/C=C\[C@@H]1C[C@H](C(=O)O)N[C@H]1[C@@H](NC(C)=O)[C@](C)(CCC)OC | 9.80 | 9.74 | 9.37 | 9.46 | 9.57 | 9.29 | 9.29 | 9.13 | 9.28 | 9.34 | 8.99 | 9.12 | 9.05 | 8.88 | 8.85
CO[C@@H]([C@@H]1OC(C(=O)O)=C[C@H](NC(=N)N)[C@H]1NC(C)=O)[C@H](O)CO [LANINAMIVIR] | 9.85 | – | 9.31 | 9.31 | 9.52 | 9.28 | 9.21 | 9.02 | 9.13 | 9.29 | 9.10 | 9.07 | 9.13 | 8.80 | 9.05
CCC(CC)[C@H](NC(C)=O)[C@@H]1[C@H](O)[C@@H](C(=O)O)C[C@H]1NC(=N)N [PERAMIVIR ANHYDROUS] | 9.96 | 10.10 | 9.92 | 9.85 | 9.96 | 9.74 | 9.72 | 9.49 | 9.70 | 9.85 | 9.12 | 9.15 | 9.39 | 9.31 | 9.26
